Experimental data as given in ChEMBL document CHEMBL1158180, “Synthesis and antimicrobial activity of some new heterocycles incorporating antipyrine moiety” (2008).

What was measured:
Settings in all cases: read-out: IZ
Fusarium oxysporum [1] = assay: Antimicrobial activity Fusarium oxysporum at 0.15 mg/mL after 72 hrs by agar diffusion technique
Bacillus thuringiensis [2] = assay: Antimicrobial activity Bacillus thuringiensis at 0.15 mg/mL after 24 hrs by agar diffusion technique; format: functional
Summary of the method: (§1)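 Agar diffusion on nutrient agar. Test solutions were 0.15 mg/mL in DMSO, and DMSO alone was the blank. Plates were seeded with the bacterial culture and incubated 24 h at 30 °C. The read-out was the diameter of the inhibition zone in mm.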

Klebsiella pneumoniae [3] = assay: Antimicrobial activity Klebsiella pneumoniae at 0.15 mg/mL after 24 hrs by agar diffusion technique; format: functional
Summary of the method: as §1

Botrytis fabae [4] = assay: Antimicrobial activity Botrytis fabae at 0.15 mg/mL after 72 hrs by agar diffusion technique
Klebsiella pneumoniae [5] = assay: Antimicrobial activity Klebsiella pneumoniae at 25 ug/mL after 24 hrs by agar diffusion technique; format: functional
Fusarium oxysporum [6] = assay: Antimicrobial activity Fusarium oxysporum at 25 ug/mL after 72 hrs by agar diffusion technique
Botrytis fabae [7] = assay: Antimicrobial activity Botrytis fabae at 25 ug/mL after 72 hrs by agar diffusion technique
Bacillus thuringiensis [8] = assay: Antimicrobial activity Bacillus thuringiensis at 25 ug/mL after 24 hrs by agar diffusion technique; format: functional

SMILES | zone of inhibition at 150 µg/mL (Fusarium oxysporum [1]) [mm] | zone of inhibition at 150 µg/mL (Bacillus thuringiensis [2]) [mm] | zone of inhibition at 150 µg/mL (Klebsiella pneumoniae [3]) [mm] | zone of inhibition at 150 µg/mL (Botrytis fabae [4]) [mm] | zone of inhibition at 25 µg/mL (Klebsiella pneumoniae [5]) [mm] | zone of inhibition at 25 µg/mL (Fusarium oxysporum [6]) [mm] | zone of inhibition at 25 µg/mL (Botrytis fabae [7]) [mm] | zone of inhibition at 25 µg/mL (Bacillus thuringiensis [8]) [mm]
Cc1c(NC(=O)c2cc3ccccc3oc2=N)c(=O)n(-c2ccccc2)n1C | 18 | 24 | 22 | 18 |  |  |  | 
O=C(N[C@H](CO)[C@H](O)c1ccc([N+](=O)[O-])cc1)C(Cl)Cl [CHLORAMPHENICOL] |  |  |  |  | 20 | 15 | 16 | 23
Cc1cc(C)c2c(N/N=C(\C#N)C(=O)Nc3c(C)n(C)n(-c4ccccc4)c3=O)n[nH]c2n1 | 16 | 16 | 19 | 16 |  |  |  | 
Cc1c(-n2nnc3[nH]nc(Nc4ccccc4)c3c2=O)c(=O)n(-c2ccccc2)n1C | 22 | 22 | 22 | 26 |  |  |  | 
Cc1c(-n2cnc3[nH]nc(Nc4ccccc4)c3c2=O)c(=O)n(-c2ccccc2)n1C | 25 | 28 | 29 | 27 |  |  |  | 
Cc1cc(O)n2nc(Nc3ccccc3)c(C(=O)Nc3c(C)n(C)n(-c4ccccc4)c3=O)c2n1 | 25 | 20 | 24 | 27 |  |  |  | 
OC(Cn1cncn1)(Cn1cncn1)c1ccc(F)cc1F [FLUCONAZOLE] |  |  |  |  |  | 16 | 22 | 
Cc1c(NC(=O)c2c(Nc3ccccc3)n[nH]c2/N=C\N(C)C)c(=O)n(-c2ccccc2)n1C | 21 | 27 | 24 | 25 |  |  |  | 
Cc1cc(C)n2nc(Nc3ccccc3)c(C(=O)Nc3c(C)n(C)n(-c4ccccc4)c3=O)c2n1 | 25 | 21 | 28 | 24 |  |  |  | 
Cc1cc(C)c2c(n1)[nH]n1c(=N)c(C(=O)Nc3c(C)n(C)n(-c4ccccc4)c3=O)nnc21 | 14 | 13 | 14 | 13 |  |  |  | 
CC1(C)S[C@@H]2[C@H](NC(=O)[C@H](N)c3ccccc3)C(=O)N2[C@H]1C(=O)O [AMPICILLIN] |  |  |  |  | 19 | 15 | 17 | 18
Cc1cc(C)n(-c2c(C)n(C)n(-c3ccccc3)c2=O)c(=O)c1C#N | 12 | 10 | 13 | 12 |  |  |  | 
Cc1c(NC(=O)CC#N)c(=O)n(-c2ccccc2)n1C | 12 | 12 | 13 | 10 |  |  |  | 
Cc1c(NC(=O)c2c(Nc3ccccc3)n[nH]c2N)c(=O)n(-c2ccccc2)n1C | 12 | 15 | 12 | 16 |  |  |  | 
Cc1c(NC(=O)c2sc(=S)n(-c3ccccc3)c2N)c(=O)n(-c2ccccc2)n1C | 13 | 12 | 12 | 13 |  |  |  | 
